In publication PMC4055946 (Nuclear medicine and biology, 2014):

Legend:
[1] = Rat whole body biodistribution of radioactivity after intravenous injection; format: in vivo; conditions: female CD rats, i.v., N = 3; for Tissue biodistribution, Bone, avg: femur in its entirety
Summary of the method: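 Female CD rats (N = 6) under light isoflurane got carbon-11 labeled test compound (1.85-4.44 MBq in 5% ethanol/saline) by tail vein. At 5 and 40 min, groups of 3 were anesthetized and killed by decapitation, and tissues were removed. Samples were weighed and counted for carbon-11, and uptake was expressed as % injected dose/g.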

cathepsin K = target: T1, cathepsin K (Rattus norvegicus, UniProt O35186); test: MicroPET imaging of bone uptake and blocking in rat; conditions: for radioactivity in actively growing bone regions relative to non-target regions such as muscle: normal rat, microPET, 0-60 min, i.v.
T1 sequence (O35186 115-329): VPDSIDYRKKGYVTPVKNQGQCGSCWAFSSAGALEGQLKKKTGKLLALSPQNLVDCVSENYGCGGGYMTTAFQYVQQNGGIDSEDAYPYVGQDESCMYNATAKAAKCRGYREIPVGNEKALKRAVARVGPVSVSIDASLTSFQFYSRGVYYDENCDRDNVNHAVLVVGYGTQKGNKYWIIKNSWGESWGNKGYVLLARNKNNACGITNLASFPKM

[11CH3]Oc1ccc(CCNC(=O)c2cnc(C#N)nc2NC2CCCCC2)cc1 [[^11C]1, 2-cyano-4-(cyclohexylamino)-N-(4-[^11C]methoxyphenethyl)-pyrimidine-5-carboxamide]
Tissue biodistribution, Adrenal, avg ([1]; 5 min): 3.57 % injected dose/g | Tissue biodistribution, Blood, avg ([1]; 5 min): 0.24 % injected dose/g | Tissue biodistribution, Brain, avg ([1]; 5 min): 0.43 % injected dose/g | Tissue biodistribution, Heart, avg ([1]; 5 min): 1.23 % injected dose/g | Tissue biodistribution, Kidney, avg ([1]; 5 min): 2.03 % injected dose/g | Tissue biodistribution, Liver, avg ([1]; 5 min): 3.02 % injected dose/g | Tissue biodistribution, Lung, avg ([1]; 5 min): 0.68 % injected dose/g | Tissue biodistribution, Muscle, avg ([1]; 5 min): 0.11 % injected dose/g | Tissue biodistribution, Pancreas, avg ([1]; 5 min): 1.68 % injected dose/g | Tissue biodistribution, Spleen, avg ([1]; 5 min): 1.03 % injected dose/g | Tissue biodistribution, Bone, avg ([1]; 5 min): 0.26 % injected dose/g | Tissue biodistribution, Adrenal, avg ([1]; 40 min): 0.51 % injected dose/g | Tissue biodistribution, Blood, avg ([1]; 40 min): 0.11 % injected dose/g | Tissue biodistribution, Brain, avg ([1]; 40 min): 0.11 % injected dose/g | Tissue biodistribution, Heart, avg ([1]; 40 min): 0.19 % injected dose/g | Tissue biodistribution, Kidney, avg ([1]; 40 min): 0.41 % injected dose/g | Tissue biodistribution, Liver, avg ([1]; 40 min): 0.68 % injected dose/g | Tissue biodistribution, Lung, avg ([1]; 40 min): 0.16 % injected dose/g | Tissue biodistribution, Muscle, avg ([1]; 40 min): 0.11 % injected dose/g | Tissue biodistribution, Pancreas, avg ([1]; 40 min): 0.56 % injected dose/g | Tissue biodistribution, Spleen, avg ([1]; 40 min): 0.22 % injected dose/g | Tissue biodistribution, Bone, avg ([1]; 40 min): 0.14 % injected dose/g | radioactivity in actively growing bone regions relative to non-target regions such as muscle (cathepsin K): 2 to 3 times

CC(C)(C)CNc1nc(C#N)ncc1C(=O)NCCc1ccc(O[11CH3])cc1 [[^11C]2, 2-cyano-N-(4-[^11C]methoxyphenethyl)-4-(neopentylamino)pyrimidine-5-carboxamide]
radioactivity in actively growing bone regions relative to non-target regions such as muscle (cathepsin K): 2 to 3 times | bone uptake of radioactivity after blocking dose of unlabeled ligand (cathepsin K; rat microPET, 2 mg/kg unlabeled 2 ten minutes prior to the radioligand): reduction of bone uptake of radioactivity to essentially levels equivalent to background in non-target tissues
